ChEMBL document CHEMBL4825662 (J Med Chem, 2021)

Experiments:
[1] = Intrinsic clearance in Sprague-Dawley rat liver microsomes preincubated followed by NADPH addition and measured up to 45 mins by LC-MS/MS analysis; format: ADME, Microsome
[2] = Intrinsic clearance in Beagle dog liver microsomes preincubated followed by NADPH addition and measured up to 45 mins by LC-MS/MS analysis; format: ADME, Canis lupus familiaris, Microsome
[3] = Intrinsic clearance in human liver microsomes preincubated followed by NADPH addition and measured up to 45 mins by LC-MS/MS analysis; format: ADME, Microsome
[4] = Clearance in CD1 mouse at 1 mg/kg, iv measured after 0.083 to 24 hrs by UHPLC-TOF method; format: ADME, organism-based; conditions: in vivo, time 0.083-24 hrs
[5] = Volume of distribution at steady state in CD1 mouse at 1 mg/kg, iv measured after 0.083 to 24 hrs by UHPLC-TOF method; format: ADME, organism-based; conditions: in vivo, time 0.083-24 hrs, read-out: Vdss
In short: (§1)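 Male CD-1 mice, acclimatized and individually housed, dosed IV and PO as amorphous-solid suspension. Terminal cardiac-puncture blood into heparinized tubes on wet ice, centrifuged at 4 °C within 15 min; plasma snap-frozen at −20 °C. IV arm sampled 2 min–24 h, oral arm 5 min–24 h. Plasma analysed by UHPLC-quadrupole-TOF MS.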

[6] = Apparent permeability across basolateral side to apical side in MDCK-MDR1 cells at 10 uM measured at 60 mins by LC-MS/MS analysis; format: ADME, cell-based, Canis lupus familiaris; conditions: dog
[7] = Half life in CD1 mouse at 10 mg/kg, po measured after 0.083 to 24 hrs by UHPLC-TOF method; format: ADME, organism-based; conditions: in vivo, time 0.083-24 hrs
[8] = Tmax in CD1 mouse at 10 mg/kg, po measured after 0.083 to 24 hrs by UHPLC-TOF method; format: ADME, organism-based; conditions: in vivo, time 0.083-24 hrs; in short: as §1
[9] = Cmax in CD1 mouse at 10 mg/kg, po measured after 0.083 to 24 hrs by UHPLC-TOF method; format: ADME, organism-based; parameters: route oral, time 0.083-24 hrs, dose 10 mg/kg; conditions: in vivo
[10] = Oral bioavailability in CD1 mouse at 10 mg/kg measured after 0.03 to 24 hrs by UHPLC-TOF method; format: ADME, organism-based; conditions: in vivo, time 0.03-24 hrs; in short: as §1
[11] = target: Fusion glycoprotein F0 (Human respiratory syncytial virus A (strain A2), UniProt P03420); assay: Inhibition of Respiratory syncytial virus fusion protein
Fusion glycoprotein F0, sequence (P03420 26-109 limits assumed): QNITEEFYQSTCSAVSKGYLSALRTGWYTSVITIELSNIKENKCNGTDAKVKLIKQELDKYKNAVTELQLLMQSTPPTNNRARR
Fusion glycoprotein F0, sequence (P03420 137-574 limits assumed): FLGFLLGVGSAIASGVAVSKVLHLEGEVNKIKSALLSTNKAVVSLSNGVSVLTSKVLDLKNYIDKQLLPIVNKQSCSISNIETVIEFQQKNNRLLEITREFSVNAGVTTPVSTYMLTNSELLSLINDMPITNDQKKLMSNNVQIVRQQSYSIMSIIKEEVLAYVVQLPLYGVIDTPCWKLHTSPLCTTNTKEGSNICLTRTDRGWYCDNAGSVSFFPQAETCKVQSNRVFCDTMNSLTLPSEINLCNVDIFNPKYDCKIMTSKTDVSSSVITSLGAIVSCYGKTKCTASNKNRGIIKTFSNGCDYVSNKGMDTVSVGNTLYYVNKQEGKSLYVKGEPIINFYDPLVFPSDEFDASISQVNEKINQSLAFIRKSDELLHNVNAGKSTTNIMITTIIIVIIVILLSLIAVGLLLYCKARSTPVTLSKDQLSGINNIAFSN
In short: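 293T cells cotransfected with codon-optimized RSV A2 F plasmid and a GAL4-responsive luciferase reporter, mixed after 24 h with a second 293T population expressing GAL4-NF-κB transactivator. Threefold serial compound dilutions present during mixing; F-mediated fusion read as luciferase after 24 h. IC₅₀ averaged over at least two testing occasions.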

[12] = system: Human orthopneumovirus; assay: Antiviral activity against Respiratory syncytial virus A2 by Plaque reduction assay; format: functional, organism-based
In short: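 Vero cells were infected with RSV A2 for 48 h with compound at 0.01 nM to 100 μM. Plaques were detected by immunostaining. Values are the average of at least two testing occasions.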

[13] = system: Human orthopneumovirus; assay: Antiviral activity against Respiratory syncytial virus A2 infected in African green monkey Vero cells by Plaque reduction assay; format: functional, organism-based
[14] = Cytotoxicity against African green monkey Vero cells by MTT assay; format: cell-based; conditions: chlorocebus sabaeus
In short: (§2)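 Viability was assessed by MTT after culture with compound at 0.01 nM to 100 μM, run in parallel with plaque reduction assays. Values are the average of at least two testing occasions.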

[15] = system: Human orthopneumovirus; assay: Antiviral activity against Respiratory syncytial virus A2 infected in human Hep2 cells by Plaque reduction assay; format: functional, organism-based; conditions: A2, HEp-2
In short: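 Hep2 cells were infected with RSV strain A2 in the presence of compound. Plaques were detected by immunostaining after 48 h. Values are the average of at least two testing occasions.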

[16] = Cytotoxicity against human Hep2 cells; format: cell-based; conditions: HEp-2 cells
In short: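 Hep2 cells were cultured in parallel with the plaque assays at compound concentrations of 0.01 nM to 100 μM. Viability was read by MTT, CellTox green or CellTiter-Glo.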

[17] = Cytotoxicity against human HepG2 cells by MTT assay; format: cell-based; in short: as §2

With `CC(C)CCn1c(CN2C(=O)C3(CC3)c3cccnc32)nc2cc(CN)ccc21` the Microsomal intrinsic clearance [1] was 328 µL/min, the intrinsic clearance [2] was 71.3 µL/min and the “intrinsic clearance (CLint)” value [3] was 177 µL/min. It also gave a clearance [4] of 81.1 mL/min/kg, a Vd [5] of 4.5 L/kg and a Papp B→A at 1 h, 10 µM [6] of 0.1 ×10⁻⁶ cm/s. It also gave a half-life [7] of 60 min, a Tmax [8] of 2 h and a Cmax [9] of 200 ng/mL. For the same compound, the bioavailability [10] was 18.1%, the IC50 [11] was 0.9 nM and the EC50 [12] was 4.1 nM.
`CC(C)CCn1c(CN2C(=O)C3(CCC3)c3ccccc32)nc2cc(CN)ccc21` showed an EC50 [13] of 240 nM and a CC50 [14] of 13.8 µM.
For `NC(=O)c1ccc2c(c1)nc(CN1C(=O)C3(CC3)c3ccc(F)cc31)n2CCCC(F)(F)F`, the EC50 [15] was 13.7 nM and the CC50 [16] was greater than 20 µM.
Work on `CC(=O)NCc1ccc2c(c1)nc(CN1C(=O)C3(CC3)c3ccc(F)cc31)n2CCCC(F)(F)F` yielded an EC50 [15] of 107 nM and a CC50 [16] greater than 20 µM.
Compound `O=C1N(Cc2nc3cc(Cl)ccc3n2CCCC(F)(F)F)c2cc(F)ccc2C12CC2` has an EC50 [13] of 5.4 nM, a CC50 [14] greater than 25 µM and a Microsomal intrinsic clearance [1] of 71.3 µL/min. For the same compound, the intrinsic clearance [2] was 328 µL/min, the “intrinsic clearance (CLint)” value [3] was 177 µL/min and the Papp B→A at 1 h, 10 µM [6] was 0.14 ×10⁻⁶ cm/s.
`CC(C)CCn1c(CN2C(=O)C3(CC3)Oc3ccccc32)nc2cc(CN)ccc21` showed an EC50 [13] of 1700 nM and a CC50 [14] of 22.7 µM.
Work on `N#Cc1ccc2c(c1)nc(CN1C(=O)C3(CC3)c3ccc(F)cc31)n2CCCC(F)(F)F` yielded an EC50 [13] of 444 nM and a CC50 [17] of 23.7 µM.
Work on `CC(C)CCn1c(CN2C(=O)C3(CCOCC3)c3ccccc32)nc2cc(CN)ccc21` yielded an IC50 [11] of 0.69 nM and an EC50 [12] of 3.4 nM.
Compound `CC(C)CCn1c(CN2C(=O)C3(CC3)c3c(Cl)cccc32)nc2cc(CN)ccc21` has an EC50 [13] of 181 nM and a CC50 [14] of 5.2 µM.
In the case of `CCNC(=N)c1ccc2c(c1)nc(CN1C(=O)C3(CC3)c3ccc(F)cc31)n2CCCC(F)(F)F`, the EC50 [13] is reported as 454 nM and the CC50 [17] is reported as greater than 25 µM.
Compound `CC(C)CCn1c(CN2C(=O)C3(CC3)Cc3ccccc32)nc2cc(CN)ccc21` has an EC50 [13] of 3400 nM and a CC50 [14] of 33.4 µM.
Compound `CC(C)CCn1c(CN2C(=O)C3(CC3)c3cccc(Cl)c32)nc2cc(CN)ccc21` has an EC50 [13] of 2380 nM and a CC50 [14] of 21.7 µM.
Work on `CC(C)CCn1c(CN2C(=O)C3(CC3)c3cc(Cl)ccc32)nc2cc(CN)ccc21` yielded an EC50 [13] of 25.4 nM and a CC50 [14] of 0.71 µM.
With `N=C(N)NCc1ccc2c(c1)nc(CN1C(=O)C3(CC3)c3ccc(F)cc31)n2CCCC(F)(F)F` the EC50 [15] was 21.1 nM and the CC50 [16] was greater than 20 µM.
